In the library only some 4% were active in any assay of this set; here they are far more common.
b-catenin transl – alters nuclear translocation of beta-catenin in HeLa cells; immunofluorescence imaging; nuclear translocation activity, % at 5 µM; 190,000 tested, 0.3% active; AID 1665;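 active = nuclear translocation activity above 50% at 5 µM, with a well cell count of 50 or more; inconclusive = wells under 50 cells across six images, flagged as toxic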;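 also: per-cell ratio of nuclear to cytoplasmic median beta-catenin stain intensity; plate controls were DMSO negative control for no effect and GSK-3 inhibitor IX positive control for full effect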
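Test system: HeLa cells, endogenous beta-catenin; Compound: single 5 µM dose plus 0.02–20 µM confirmation series; Times: compound exposure 24 h at 37°C; Signal: fluorescence imaging of beta-catenin antibody stain plus DAPI; Read-out: % activation, nuclear-to-cytoplasmic median beta-catenin signal ratio per cell.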
Pf gamet viab – kills late stage P. falciparum gametocytes; inhibition, % at 10.9 µM; 150,000 tested, 0.065% active; AID 743093; P. falciparum stage V gametocytes, ATP luminescence, 24 h;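 active = inhibition above the mean plus 3 SD of compounds within the control limits, set per campaign, cut at about 38% in these data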;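 also: 0% = DMSO wells and 100% = medium only without gametocytes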
WT yeast gro inh – growth inhibition of WT yeast, mitochondrial fusion screen | mitochondrial fusion phenotypic screen, WT strain | inhibition, % at 10 µM | 190,000 tested, 2.1% active; in the data active = inhibition above about 58%; tested in S. cerevisiae
MT stabilize HCS – microtubule stabilization, imaging screen. HeLa tubulin immunostaining HCS, 24 h; share of cells brighter than vehicle mean+2SD. % tubulin-high responders, % at 10 µM. 200,000 tested, 0.83% active;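 active = plate Z-score above 3 for both tubulin-high and condensed-nucleus cell shares, with cell loss under 80%, at 10 µM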;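 also: anti alpha tubulin signal scored within the nucleus-defined area of each cell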
Cl transport mod – modulates chloride dependent transport by human KCC2; B-score of Tl+ flux slope (higher = more flux/activation; lower = inhibition) at 10 µM; AID 1456; 190,000 tested, 2.2% active; KCC2 cells, thallium flux FluoZin-2 fluorescence; Q9H2X9;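 active = thallium flux slope and its plate-corrected score both differing from the plate sample mean at a set confidence after two filtering rounds, in either direction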;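 also: slope of fluorescence scaled to starting intensity during 10 to 20 s after thallium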
Target sequence (Q9H2X9 whole entry, looked up): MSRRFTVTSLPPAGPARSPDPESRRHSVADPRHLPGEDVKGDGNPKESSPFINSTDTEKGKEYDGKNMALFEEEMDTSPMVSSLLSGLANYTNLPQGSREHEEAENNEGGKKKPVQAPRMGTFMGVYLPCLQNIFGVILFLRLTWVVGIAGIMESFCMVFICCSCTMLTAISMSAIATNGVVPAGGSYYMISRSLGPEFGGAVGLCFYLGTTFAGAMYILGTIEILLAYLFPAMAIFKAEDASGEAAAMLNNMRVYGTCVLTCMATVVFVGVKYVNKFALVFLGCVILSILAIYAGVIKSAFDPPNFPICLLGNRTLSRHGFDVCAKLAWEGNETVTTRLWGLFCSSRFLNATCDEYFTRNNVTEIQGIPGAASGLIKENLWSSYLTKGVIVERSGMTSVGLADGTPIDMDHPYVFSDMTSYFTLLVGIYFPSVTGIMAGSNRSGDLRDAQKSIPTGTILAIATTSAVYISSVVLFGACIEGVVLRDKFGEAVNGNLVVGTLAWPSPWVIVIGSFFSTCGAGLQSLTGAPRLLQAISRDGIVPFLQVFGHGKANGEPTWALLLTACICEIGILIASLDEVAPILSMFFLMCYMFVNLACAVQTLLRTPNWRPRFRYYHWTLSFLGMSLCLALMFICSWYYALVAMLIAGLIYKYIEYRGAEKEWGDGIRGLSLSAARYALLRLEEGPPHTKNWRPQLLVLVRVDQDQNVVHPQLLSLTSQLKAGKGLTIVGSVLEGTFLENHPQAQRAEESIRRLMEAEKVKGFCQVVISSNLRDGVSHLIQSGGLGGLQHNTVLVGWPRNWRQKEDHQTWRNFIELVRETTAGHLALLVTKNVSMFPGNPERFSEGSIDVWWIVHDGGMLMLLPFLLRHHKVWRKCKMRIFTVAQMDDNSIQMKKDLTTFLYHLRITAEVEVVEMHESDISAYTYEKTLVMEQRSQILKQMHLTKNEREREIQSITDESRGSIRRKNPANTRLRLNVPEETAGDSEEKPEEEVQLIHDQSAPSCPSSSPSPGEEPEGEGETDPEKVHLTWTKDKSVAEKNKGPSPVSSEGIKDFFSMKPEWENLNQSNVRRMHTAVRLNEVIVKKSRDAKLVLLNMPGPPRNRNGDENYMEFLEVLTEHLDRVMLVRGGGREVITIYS
KCC2 sec1 – confirmation of human KCC2 transport modulators; shares compounds with Cl transport mod; HEK293-KCC2, thallium flux, FluoZin2 fluorescence; active compounds read high; normalised thallium flux (F/F0 slope) at 10 µM; 3,700 tested, 15% active; AID 1713;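 active = thallium flux slope above the same plate's solvent-only control mean plus 3 SD; inconclusive = the two replicate wells disagree; inactive = no significant difference from solvent-only control wells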
KCC2 bumet counter – thallium flux despite bumetanide block in KCC2 cells, secondary assay 3; shares compounds with Cl transport mod; HEK293-KCC2 + bumetanide/ouabain, thallium flux FluoZin2; active compounds read high; normalized thallium flux at 10 µM; 3,700 tested, 49% active; AID 1714;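 active = thallium entry rate above the same plate's blocked-transporter control wells by more than 3 SD; inconclusive = the two repeat wells disagree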;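 also: raw slope of fluorescence over initial fluorescence between 10 and 20 s after thallium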
KCC2 sec2 – confirmation of human KCC2 transport modulators. normalized thallium flux at 10 µM. shares compounds with Cl transport mod. HEK293-KCC2, thallium flux FluoZin2 fluorescence; actives lie on both sides; F/F0 rise rate, 10–20 s post-thallium. 3,700 tested, 23% active;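 active = thallium flux slope more than 3 SD above or below the plate's solvent-only control mean, mostly below; inconclusive = the two repeat wells disagreed; inactive = no significant shift from solvent-only controls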;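 also: raw slope with 0.1% DMSO as baseline and bumetanide as block control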
HEK counter1 – acts in parental HEK cells, KCC2 counter-screen; shares compounds with Cl transport mod; HEK293 parental cells, thallium flux FluoZin2, ouabain; baseline-ratio fluorescence slope, 10–20 s after thallium; thallium flux rate (normalised fluorescence) at 10 µM; 3,700 tested, 46% active;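 active = thallium flux rate significantly above the same plate's solvent-only control wells, beyond their mean plus 3 SD; inconclusive = the two replicate wells gave conflicting results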
KCC2 retest ouab – KCC2 (human) modulation, ouabain retest; raw Tl+ flux slope (below DMSO = inhibition, above = activation) at 10 µM; HEK293-KCC2, thallium flux FluoZin2 fluorescence; bidirectional: low = inhibitor, high = activator; shares compounds with Cl transport mod; AID 1717; 3,700 tested, 48% active;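 active = thallium flux slope beyond 3 SD from same-plate DMSO control mean in most replicates, usually higher, sometimes lower; inconclusive = repeat tests gave conflicting results; inactive = no significant difference from controls in most replicates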;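 also: slope of initial-normalized fluorescence between seconds 10 and 20 after thallium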
HEK counter2 – parental HEK flux effect, counter-screen 2; shares compounds with Cl transport mod; HEK293 parental, thallium flux FluoZin-2 fluorescence slope; 3,700 tested, 33% active; AID 1718; thallium flux slope at 10 µM;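 active = thallium flux slope above the same plate's solvent-control mean plus 3 SD in both duplicate wells; inconclusive = duplicate wells that disagreed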;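 also: run without ouabain in cells lacking the KCC2 cotransporter; slope of fluorescence scaled to its starting value between 10 and 20 s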
The depositor's hits bear a star; ? = inconclusive; . = no result given.

SMILES	b-catenin transl	Pf gamet viab	WT yeast gro inh	MT stabilize HCS	Cl transport mod	KCC2 sec1	KCC2 bumet counter	KCC2 sec2	HEK counter1	KCC2 retest ouab	HEK counter2
CN(C)S(=O)(=O)c1cccc(NC(=S)N/N=C/c2ccco2)c1	1	-9	.	.	6.3*	0.0067	0.0075*	0.027	0.0094*	0.019	0.012*
O=C(NCc1ccccc1)c1ccco1	-7	.	-16	3	0.12	.	.	.	.	.	.
N#CC(c1ccc(Cl)cc1)c1ccc2c(C(F)(F)F)cc(C(F)(F)F)nc2n1 (stereo not given)	.	.	85*	4	22*	0.024*	0.14*	0.031	0.054*	0.067*	0.015*
COc1ccc2cc(CO)n(C)c2c1	.	-5	.	.	.	.	.	.	.	.	.
Cc1ccc(C)c(C(=O)NC(C)CCc2ccccc2)c1 (stereo not given)	-1	-12	3	5	-3.5*	0.0075	0.0044	0.025*	0.0074	?	0.01
CSCC[C@H](NC(=O)C(C)Oc1ccc(Cl)cc1)c1nc2ccccc2[nH]1 (stereo not given in full)	2	-4	15	3	-1.2	.	.	.	.	.	.
C=CCNC(=S)Nc1sc2c(c1C#N)CCCC2	-5	-62	2	1	13*	0.0065	0.021*	0.03	0.018*	0.027*	0.012*
CN1CCN(C(=O)CSc2ccc(C(F)(F)F)cc2[N+](=O)[O-])CC1	-1	.	1	5	-0.018	.	.	.	.	.	.
CS(=O)(=O)N(CC(=O)N/N=C/c1cc2c(cc1Br)OCO2)c1ccccc1Br	0	9	17	2	5.1*	0.0075	0.0046	0.03	0.0077	0.019	0.011
O=C(O)/C=C/c1cn(Cc2ccccc2)nc1-c1ccccc1	-1	17	-8	3	-3.2*	0.0069	0.0044	?	0.0072	0.015*	0.0097
O=C(NC(=S)NCc1ccccc1)c1cccnc1	2	-17	23	3	1.7	.	.	.	.	.	.
Cc1cccc(NC(=O)N2C3CCCC2CC(NC(=O)C(C)(C)C)C3)c1 (stereo not given)	.	-19	.	.	.	.	.	.	.	.	.
COc1ccc(-c2csc(NC(=O)c3ccccc3F)n2)cc1	.	-6	.	.	.	.	.	.	.	.	.
O=C(N/N=C/c1cc(Br)c(Br)s1)c1ccncc1	0	-34	-7	4	6.5*	0.0092	0.014*	0.036	0.0097*	?	0.011
COc1cc(C(=O)NCc2nnc(SCC(=O)N3CCOCC3)o2)cc(OC)c1OC	-1	1	-6	2	-0.52	.	.	.	.	.	.
O=C(CCCSc1nc2sc3c(c2c(=O)[nH]1)CCC3)NCCO	-1	-4	-3	1	-4.2*	0.015	0.0047	0.028	0.0073	0.016	0.0098
Cc1[nH][nH]c(=O)c1C(c1ccc(-c2ccc(Cl)c(Cl)c2)o1)c1c(C)[nH][nH]c1=O	.	.	-15	2	-3.9*	0.0069	0.0047	0.022*	0.0074	0.015*	0.0093
CCOC(=O)c1oc2cccc(OCC(O)CNC(C)C)c2c1C (stereo not given)	9	-7	69*	4	.	.	.	.	.	.	.
COc1ccc(Cl)cc1-c1nc(SCC(=O)NC2CC2)n[nH]1	-2	-5	5	7	1.1	.	.	.	.	.	.
NCC(=O)Nc1ccc(Cl)cc1C(=O)c1ccc[nH]1	1	.	.	.	-0.014	.	.	.	.	.	.
CC(=O)Oc1ccc(C(=O)Nc2cc(C)on2)cc1	.	0	.	.	.	.	.	.	.	.	.
CN(Cc1ccccc1)C(=O)COC(=O)c1ccc(Cl)c(N)c1	-2	.	-3	7	-3.9*	0.0073	0.0057	0.037	0.004	0.016*	0.01
O=C(O)c1c(-c2ccc(Cl)cc2)cn2ccccc12	-1	.	-2	2	-0.016	.	.	.	.	.	.
O=C(Cn1cnc2c(nnn2Cc2ccccc2F)c1=O)NCc1ccco1	-2	.	4	6	.	0.0093	0.0066	?	0.0081	0.018*	0.011
COc1cccc(-c2nc(CS(=O)(=O)CC(=O)NCc3ccccc3)c(C)o2)c1	0	.	2	2	-4.1*	0.0087	0.0058	0.037	0.0045	?	0.012
SMILES	b-catenin transl	Pf gamet viab	WT yeast gro inh	MT stabilize HCS	Cl transport mod	KCC2 sec1	KCC2 bumet counter	KCC2 sec2	HEK counter1	KCC2 retest ouab	HEK counter2
CS(=O)(=O)c1ccc(S(=O)CC(=O)Oc2ccc(Cl)cc2)c([N+](=O)[O-])c1 (stereo not given)	0	.	-6	3	-2.2	.	.	.	.	.	.
CC(C)(C)C(=O)NC(=S)NNC(=O)C(c1ccccc1)c1ccccc1	0	.	-41	2	5.8*	0.011	0.023*	0.041	?	0.03*	0.013
COc1ccccc1-c1cc(C(=O)Nc2ccccc2SC)no1	3	.	9	3	0.1	.	.	.	.	.	.
CC(C)CN1C=C2C(=O)C(C)(OC(=O)CCc3ccccc3)C(=O)C=C2C=C1c1ccc(C#N)cc1 (stereo not given)	-1	1	.	.	3.1*	0.01	0.0064	0.036	0.0076	0.023	?
CCC(Cc1ccccc1)NC(=O)CN(C)S(=O)(=O)c1ccc2c(c1)c(=O)n(C)c(=O)n2C (stereo not given)	.	.	2	11	.	0.0068	0.005	0.024*	0.0082	?	0.012
O=C(CCSCCc1ccccn1)Nc1ccc(Cc2ccncc2)cc1	-1	20	-13	3	-3.4*	0.0069	0.0044	?	0.0073	0.018	0.011
O=C(CSCC(=O)N1CCCCC1)OCC(=O)c1c[nH]c2ccccc12	3	4	-10	6	0.73	.	.	.	.	.	.
Cc1cc(NC(=O)c2ccccc2F)n(-c2nc3ccccc3[nH]2)n1	-2	-21	1	5	0.13	.	.	.	.	.	.
CC(C)Cc1csc(NC(=O)c2ccccc2Cl)c1C(=O)O	0	.	-29	2	-0.12	.	.	.	.	.	.
O=C(Cn1nnc(-c2ccccc2F)n1)NCc1ccco1	5	2	5	1	-0.17	.	.	.	.	.	.

Screening results (PubChem BioAssay)
